Measurements from ChEMBL document CHEMBL1781959, “Synthesis and in vitro antitumor activity of substituted quinazoline and quinoxaline derivatives: search for anticancer agent” (Eur J Med Chem, 2011).

Tests used:
Assay type in all cases: functional
[1] = tested on: LOX IMVI; assay: Anticancer activity against human LOXIMVI cells assessed as cell growth promotion at 10^-5 M after 48 hrs by SRB assay relative to control
[2] = tested on: HCT-116; assay: Anticancer activity against human HCT116 cells assessed as cell growth promotion at 10^-5 M after 48 hrs by SRB assay relative to control
[3] = tested on: HL-60(TB); assay: Anticancer activity against human HL-60(TB) cells assessed as cell growth promotion at 10^-5 M after 48 hrs by SRB assay relative to control
How it was run: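 NCI-60 single-dose screen: compound at 10^-5 M, 48 h at 37 °C, 5% CO2; cells grown in RPMI 1640 with 5% FBS and 2 mM L-glutamine, pre-incubated 24 h before dosing. Adherent cells fixed with cold TCA; endpoint is sulforhodamine B protein staining. Percent growth of treated cells is reported relative to untreated control.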

[4] = tested on: OVCAR-3; assay: Anticancer activity against human OVCAR3 cells assessed as cell growth promotion at 10^-5 M after 48 hrs by SRB assay relative to control
[5] = tested on: UACC-257; assay: Anticancer activity against human UACC257 cells assessed as cell growth promotion at 10^-5 M after 48 hrs by SRB assay relative to control
[6] = tested on: UACC-62; assay: Anticancer activity against human UACC62 cells assessed as cell growth promotion at 10^-5 M after 48 hrs by SRB assay relative to control
[7] = tested on: MCF7; assay: Anticancer activity against human MCF7 cells assessed as cell growth promotion at 10^-5 M after 48 hrs by SRB assay relative to control
[8] = tested on: OVCAR-8; assay: Anticancer activity against human OVCAR8 cells assessed as cell growth promotion at 10^-5 M after 48 hrs by SRB assay relative to control
[9] = tested on: TK-10; assay: Anticancer activity against human TK10 cells assessed as cell growth promotion at 10^-5 M after 48 hrs by SRB assay relative to control
[10] = tested on: NCI-H322M; assay: Anticancer activity against human NCI-H322M cells assessed as cell growth promotion at 10^-5 M after 48 hrs by SRB assay relative to control
[11] = tested on: COLO 205; assay: Anticancer activity against human COLO205 cells assessed as cell growth promotion at 10^-5 M after 48 hrs by SRB assay relative to control
[12] = tested on: ACHN; assay: Anticancer activity against human ACHN cells assessed as cell growth promotion at 10^-5 M after 48 hrs by SRB assay relative to control
[13] = tested on: OVCAR-5; assay: Anticancer activity against human OVCAR5 cells assessed as cell growth promotion at 10^-5 M after 48 hrs by SRB assay relative to control
[14] = tested on: M14; assay: Anticancer activity against human M14 cells assessed as cell growth promotion at 10^-5 M after 48 hrs by SRB assay relative to control
[15] = tested on: SK-MEL-5; assay: Anticancer activity against human SK-MEL-5 cells assessed as cell growth promotion at 10^-5 M after 48 hrs by SRB assay relative to control
[16] = tested on: HCT-15; assay: Anticancer activity against human HCT15 cells assessed as cell growth promotion at 10^-5 M after 48 hrs by SRB assay relative to control
[17] = tested on: T47D; assay: Anticancer activity against human T47D cells assessed as cell growth promotion at 10^-5 M after 48 hrs by SRB assay relative to control
[18] = tested on: NCI-H460; assay: Anticancer activity against human NCI-H460 cells assessed as cell growth promotion at 10^-5 M after 48 hrs by SRB assay relative to control
[19] = tested on: UO-31; assay: Anticancer activity against human UO31 cells assessed as cell growth promotion at 10^-5 M after 48 hrs by SRB assay relative to control
[20] = tested on: HOP-62; assay: Anticancer activity against human HOP62 cells assessed as cell growth promotion at 10^-5 M after 48 hrs by SRB assay relative to control
[21] = tested on: K562; assay: Anticancer activity against human K562 cells assessed as cell growth promotion at 10^-5 M after 48 hrs by SRB assay relative to control
[22] = tested on: MDA-MB-468; assay: Anticancer activity against human MDA-MB-468 cells assessed as cell growth promotion at 10^-5 M after 48 hrs by SRB assay relative to control
[23] = tested on: A549; assay: Anticancer activity against human A549 cells assessed as cell growth promotion at 10^-5 M after 48 hrs by SRB assay relative to control
[24] = tested on: A498; assay: Anticancer activity against human A498 cells assessed as cell growth promotion at 10^-5 M after 48 hrs by SRB assay relative to control
[25] = tested on: SK-MEL-28; assay: Anticancer activity against human SK-MEL-28 cells assessed as cell growth promotion at 10^-5 M after 48 hrs by SRB assay relative to control
[26] = tested on: KM12; assay: Anticancer activity against human KM12 cells assessed as cell growth promotion at 10^-5 M after 48 hrs by SRB assay relative to control
[27] = tested on: MDA-MB-435; assay: Anticancer activity against human MDA-MB-435 cells assessed as cell growth promotion at 10^-5 M after 48 hrs by SRB assay relative to control
[28] = tested on: NCI-H226; assay: Anticancer activity against human NCI-H226 cells assessed as cell growth promotion at 10^-5 M after 48 hrs by SRB assay relative to control
[29] = tested on: CCRF-CEM; assay: Anticancer activity against human CCRF-CEM cells assessed as cell growth promotion at 10^-5 M after 48 hrs by SRB assay relative to control
[30] = tested on: SF-539; assay: Anticancer activity against human SF539 cells assessed as cell growth promotion at 10^-5 M after 48 hrs by SRB assay relative to control
[31] = tested on: SNB-19; assay: Anticancer activity against human SNB19 cells assessed as cell growth promotion at 10^-5 M after 48 hrs by SRB assay relative to control
[32] = tested on: NCI/ADR-RES; assay: Anticancer activity against human NCI/ADR-RES cells assessed as cell growth promotion at 10^-5 M after 48 hrs by SRB assay relative to control
[33] = tested on: PC-3; assay: Anticancer activity against human PC3 cells assessed as cell growth promotion at 10^-5 M after 48 hrs by SRB assay relative to control
[34] = tested on: NCI-H23; assay: Anticancer activity against human NCI-H23 cells assessed as cell growth promotion at 10^-5 M after 48 hrs by SRB assay relative to control
[35] = tested on: MOLT-4; assay: Anticancer activity against human MOLT4 cells assessed as cell growth promotion at 10^-5 M after 48 hrs by SRB assay relative to control
[36] = tested on: HT-29; assay: Anticancer activity against human HT-29 cells assessed as cell growth promotion at 10^-5 M after 48 hrs by SRB assay relative to control
[37] = tested on: SK-OV-3; assay: Anticancer activity against human SKOV3 cells assessed as cell growth promotion at 10^-5 M after 48 hrs by SRB assay relative to control

## O=c1c2ccccc2nc(-c2ccco2)n1O
[1]
  Activity: 107.97%
[2]
  Activity: 105.94%
[3]
  Activity: 95.84%
[4]
  Activity: 114.53%
[5]
  Activity: 112.27%
[6]
  Activity: 92.42%
[7]
  Activity: 103.51%
[8]
  Activity: 110.28%
[9]
  Activity: 98.03%
[10]
  Activity: 97.18%
[11]
  Activity: 107.29%
[12]
  Activity: 98.81%
[13]
  Activity: 100.49%
[14]
  Activity: 89.53%
[15]
  Activity: 111.56%
[16]
  Activity: 108.36%
[17]
  Activity: 106.81%
[18]
  Activity: 108.52%
[19]
  Activity: 68.92%
[20]
  Activity: 112.74%
[21]
  Activity: 105.54%
[22]
  Activity: 115.34%
[23]
  Activity: 113.82%
[24]
  Activity: 97.65%
[25]
  Activity: 109.58%
[26]
  Activity: 110.22%
[27]
  Activity: 124.51%
[28]
  Activity: 97.88%
[29]
  Activity: 98.16%
[30]
  Activity: 95.42%
[31]
  Activity: 101.58%
[32]
  Activity: 112.3%
[33]
  Activity: 91.05%
[34]
  Activity: 105.41%
[35]
  Activity: 101.31%
[36]
  Activity: 103.19%
[37]
  Activity: 106.84%

## O=C(O)c1ccc(-n2c(-c3ccco3)nc3ccccc3c2=O)cc1
[1]
  Activity: 98.82%
[2]
  Activity: 99.69%
[3]
  Activity: 94.52%
[4]
  Activity: 105.38%
[5]
  Activity: 107.43%
[6]
  Activity: 84.67%
[7]
  Activity: 63.47%
[8]
  Activity: 104.87%
[9]
  Activity: 94.73%
[10]
  Activity: 97.61%
[11]
  Activity: 103.97%
[12]
  Activity: 101.24%
[13]
  Activity: 98.22%
[14]
  Activity: 103.37%
[15]
  Activity: 94.96%
[16]
  Activity: 93.69%
[17]
  Activity: 83%
[18]
  Activity: 95.38%
[19]
  Activity: 68.61%
[20]
  Activity: 107.05%
[21]
  Activity: 98.25%
[22]
  Activity: 101.43%
[23]
  Activity: 104.77%
[24]
  Activity: 106.88%
[25]
  Activity: 115.08%
[26]
  Activity: 104.99%
[27]
  Activity: 112.17%
[28]
  Activity: 78.42%
[29]
  Activity: 87.86%
[30]
  Activity: 104.2%
[31]
  Activity: 91.35%
[32]
  Activity: 102.28%
[33]
  Activity: 86.25%
[34]
  Activity: 98.82%
[35]
  Activity: 91.05%
[36]
  Activity: 92%
[37]
  Activity: 107.59%
